Consider 3 compounds from ChEMBL document CHEMBL4673384, “Studying Histone Deacetylase Inhibition and Apoptosis Induction of Psammaplin A Monomers with Modified Thiol Group” (ACS Med Chem Lett, 2021).

A short description of series [1]: Antitumor activity against mouse LL/2 cells inoculated in C57BL/6J mouse assessed as reduction of tumor weight at 25 mg/kg, ip administered for 12 days measured at day 14 (reference value: 0.98 +/- 0.07 g). The class given is functional, Lewis lung carcinoma. To be noted: time 12 day.
Series [2] has as its target Histone deacetylase 3/Nuclear receptor corepressor 2 (HDAC3/NCoR2) (Homo sapiens, UniProt O15379). Description: Inhibition of C-terminal His-tagged recombinant human HDAC3 (1 to 428 residues)/N-terminal GST-tagged recombinant human NCoR2 (395 to 489 residues) co-expressed in baculovirus infected Sf9 cells using Boc-Lys(Ac)-AMC as substrate preincubated for 15 mins followed by substrate addition and measured after 60 mins by fluorescence based assay.

Series [3] in a line: Toxicity in mouse LL/2 cells inoculated C57BL/6J mouse assessed as effect on body weight by measuring initial body weight at 25 mg/kg, ip administered for 12 days measured for every 2 days (reference value: 18.4 +/- 0.4 g). The class given is organism-based. The settings on record: in vivo, 288 h, time 12 day.
The nature of series [4]: Antitumor activity against mouse LL/2 cells inoculated in C57BL/6J mouse assessed as tumor growth inhibition at 25 mg/kg, ip administered for 12 days. The class given is functional, Lewis lung carcinoma. Set-up: scale not given: the % may be the effect or the level left. To be noted: time 12 day.
Series [5] concerns the target Histone deacetylase 2 (Homo sapiens, UniProt Q92769). Description: Inhibition of recombinant full length C-terminal FLAG-tagged human HDAC2 expressed in baculovirus infected Sf9 cells using Boc-Lys(Ac)-AMC as substrate preincubated for 15 mins followed by substrate addition and measured after 60 mins by fluorescence based assay.
Series [6] deals with T1, Histone deacetylase 1 (Homo sapiens, UniProt Q13547). As to the kind of experiment: Inhibition of recombinant full length C-terminal FLAG/His-tagged human HDAC1 expressed in baculovirus infected Sf9 cells using Boc-Lys(Ac)-AMC as substrate preincubated for 15 mins followed by substrate addition and measured after 60 mins by fluorescence based assay.
The test system of series [7] is HCT-116. As to the kind of experiment: Antiproliferative activity against human HCT-116 cells assessed as cell growth inhibition incubated for 96 hrs by MTT assay. The class given is functional. A general note: Tetrazolium assays rely on reduction of a dye to a coloured formazan, in cell work by metabolically active cells.
Series [8] deals with HL-60. As to the kind of experiment: Induction of apoptosis in human HL-60 cells assessed as early apoptotic cells at 4 uM incubated for 24 hrs by propidium iodide and annexin-V FITC staining based FACS analysis (reference value: 2.9 %). The class given is functional. In general terms: A flow cytometer gives signals particle by particle.
Series [9] deals with A549. As to the kind of experiment: Antiproliferative activity against human A549 cells assessed as cell growth inhibition incubated for 96 hrs by MTT assay. The class given is functional.
Series [10] can be described thus: Antiproliferative activity against mouse LL/2 cells assessed as cell growth inhibition incubated for 96 hrs by MTT assay. The class given is functional, Lewis lung carcinoma.
Series [11] concerns MCF7. As to the kind of experiment: Antiproliferative activity against human MCF7 cells assessed as cell growth inhibition incubated for 96 hrs by MTT assay. The class given is functional.
Series [12] relates to HL-60. As to the kind of experiment: Induction of apoptosis in human HL-60 cells assessed as cleavage of caspase-3 at 0.5 to 8 uM after 24 hrs Western blot analysis. The class given is functional, cell-based. The settings on record: dose 0.5-8 µM. The procedure, abridged:
(§1)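 HL-60 cells were treated for 24 h at the indicated concentrations, then analysed by Western blot. Blots were probed for cleavage of PARP and caspase-3, -8 and -9. Ac-H3, Ac-α-tubulin and β-actin were also detected, with β-actin as the loading reference.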
On the technique in general: Immunoblotting shows a protein as a band on a membrane.

Series [13] has as its system HL-60. As to the kind of experiment: Growth inhibition of human HL-60 cells after 72 hrs by trypan blue dye based assay. The class given is functional. The settings on record: for GI50: Homo sapiens, HL-60. The procedure, abridged:
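HL-60 leukemia cells were exposed to compound for 72 h. Growth inhibition is reported as IG50 (half the growth inhibition concentration), as means plus SD of three independent experiments.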

In series [14] the target is T1, Histone deacetylase 1. Description: Inhibition of HDAC1 in human HL-60 cells assessed as increase in Ac-H3 level at 0.5 to 8 uM incubated for 24 hrs by Western blot analysis. The class given is cell-based. To be noted: dose 0.5-8 µM. The procedure, abridged:
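Compound given to HL-60 cells for 24 h at the stated concentrations, then lysed. Acetyl-histone H3 and acetyl-α-tubulin levels were read by Western blot, with total H3, α-tubulin or β-actin as references.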

The test system of series [15] is HL-60. Description: Induction of apoptosis in human HL-60 cells assessed as cleavage of caspase-8 at 0.5 to 8 uM after 24 hrs Western blot analysis. The class given is functional, cell-based. The settings on record: dose 0.5-8 µM. An outline of the steps:
as §1

The nature of series [16]: Toxicity in mouse LL/2 cells inoculated C57BL/6J mouse assessed as effect on body weight by measuring end body weight at 25 mg/kg, ip administered for 12 days and measured for every 2 days (reference value: 18.1 +/- 0.2 g). The class given is organism-based. To be noted: in vivo, 288 h, time 12 day.
Series [17] deals with T2, Protein deacetylase HDAC6 (Homo sapiens, UniProt Q9UBN7).
T2 sequence (Q9UBN7 whole entry): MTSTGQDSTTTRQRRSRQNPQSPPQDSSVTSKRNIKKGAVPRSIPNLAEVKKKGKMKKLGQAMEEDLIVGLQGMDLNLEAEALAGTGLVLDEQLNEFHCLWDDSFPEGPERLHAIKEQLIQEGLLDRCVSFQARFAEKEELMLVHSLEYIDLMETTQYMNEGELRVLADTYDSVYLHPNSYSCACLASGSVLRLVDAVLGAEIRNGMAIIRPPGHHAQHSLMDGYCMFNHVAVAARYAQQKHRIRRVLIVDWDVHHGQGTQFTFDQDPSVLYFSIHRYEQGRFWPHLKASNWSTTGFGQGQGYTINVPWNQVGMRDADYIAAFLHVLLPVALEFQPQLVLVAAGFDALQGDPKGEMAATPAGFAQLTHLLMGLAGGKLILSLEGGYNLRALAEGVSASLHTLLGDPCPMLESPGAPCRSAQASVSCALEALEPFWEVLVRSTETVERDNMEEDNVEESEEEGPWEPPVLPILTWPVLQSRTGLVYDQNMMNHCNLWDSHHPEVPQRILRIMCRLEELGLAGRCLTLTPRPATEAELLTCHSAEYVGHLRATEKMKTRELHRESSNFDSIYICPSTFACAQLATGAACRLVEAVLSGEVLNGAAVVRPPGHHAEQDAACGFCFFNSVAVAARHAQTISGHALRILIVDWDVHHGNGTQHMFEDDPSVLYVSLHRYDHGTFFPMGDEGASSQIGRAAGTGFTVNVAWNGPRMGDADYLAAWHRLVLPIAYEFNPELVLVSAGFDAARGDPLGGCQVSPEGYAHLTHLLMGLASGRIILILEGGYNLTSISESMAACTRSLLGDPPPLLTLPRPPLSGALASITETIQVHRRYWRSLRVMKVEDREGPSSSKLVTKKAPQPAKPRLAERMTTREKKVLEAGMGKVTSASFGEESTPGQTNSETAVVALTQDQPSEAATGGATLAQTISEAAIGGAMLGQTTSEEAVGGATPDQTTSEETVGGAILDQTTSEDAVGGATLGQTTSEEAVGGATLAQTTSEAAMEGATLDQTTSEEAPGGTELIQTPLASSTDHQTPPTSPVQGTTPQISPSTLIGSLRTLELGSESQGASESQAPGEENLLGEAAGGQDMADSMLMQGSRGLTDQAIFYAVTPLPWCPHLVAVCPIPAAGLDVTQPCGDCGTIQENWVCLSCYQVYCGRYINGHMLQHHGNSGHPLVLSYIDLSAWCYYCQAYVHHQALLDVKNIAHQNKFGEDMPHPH
Description: Inhibition of recombinant full length C-terminal FLAG-tagged human HDAC6 expressed in baculovirus infected Sf9 cells using Boc-Lys(Ac)-AMC as substrate preincubated for 15 mins followed by substrate addition and measured after 60 mins by fluorescence based assay.

Series [18] deals with HL-60. Description: Induction of apoptosis in human HL-60 cells assessed as cleavage of caspase-9 at 0.5 to 8 uM after 24 hrs Western blot analysis. The class given is functional, cell-based. To be noted: dose 0.5-8 µM. An outline of the steps:
as §1

Calls of active or inactive are those of the source. The calls are words filed in the database; no cut-off is given here.

Sequence of Histone deacetylase 3/Nuclear receptor corepressor 2 (HDAC3/NCoR2) (O15379 whole entry, the tested form may be a part): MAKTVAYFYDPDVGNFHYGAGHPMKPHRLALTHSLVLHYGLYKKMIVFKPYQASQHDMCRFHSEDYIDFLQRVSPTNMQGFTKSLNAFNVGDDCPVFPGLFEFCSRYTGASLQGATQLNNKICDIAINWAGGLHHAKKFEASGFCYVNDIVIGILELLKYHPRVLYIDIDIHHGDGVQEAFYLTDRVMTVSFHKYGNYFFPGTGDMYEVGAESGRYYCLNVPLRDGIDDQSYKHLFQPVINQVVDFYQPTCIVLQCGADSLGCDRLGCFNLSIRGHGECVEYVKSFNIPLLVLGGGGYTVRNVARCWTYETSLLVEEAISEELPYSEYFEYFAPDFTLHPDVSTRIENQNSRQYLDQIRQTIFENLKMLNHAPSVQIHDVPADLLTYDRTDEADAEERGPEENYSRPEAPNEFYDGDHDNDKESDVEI
Sequence of Histone deacetylase 3/Nuclear receptor corepressor 2 (HDAC3/NCoR2) (Q9Y618 whole entry, further chain, the tested form may be a part): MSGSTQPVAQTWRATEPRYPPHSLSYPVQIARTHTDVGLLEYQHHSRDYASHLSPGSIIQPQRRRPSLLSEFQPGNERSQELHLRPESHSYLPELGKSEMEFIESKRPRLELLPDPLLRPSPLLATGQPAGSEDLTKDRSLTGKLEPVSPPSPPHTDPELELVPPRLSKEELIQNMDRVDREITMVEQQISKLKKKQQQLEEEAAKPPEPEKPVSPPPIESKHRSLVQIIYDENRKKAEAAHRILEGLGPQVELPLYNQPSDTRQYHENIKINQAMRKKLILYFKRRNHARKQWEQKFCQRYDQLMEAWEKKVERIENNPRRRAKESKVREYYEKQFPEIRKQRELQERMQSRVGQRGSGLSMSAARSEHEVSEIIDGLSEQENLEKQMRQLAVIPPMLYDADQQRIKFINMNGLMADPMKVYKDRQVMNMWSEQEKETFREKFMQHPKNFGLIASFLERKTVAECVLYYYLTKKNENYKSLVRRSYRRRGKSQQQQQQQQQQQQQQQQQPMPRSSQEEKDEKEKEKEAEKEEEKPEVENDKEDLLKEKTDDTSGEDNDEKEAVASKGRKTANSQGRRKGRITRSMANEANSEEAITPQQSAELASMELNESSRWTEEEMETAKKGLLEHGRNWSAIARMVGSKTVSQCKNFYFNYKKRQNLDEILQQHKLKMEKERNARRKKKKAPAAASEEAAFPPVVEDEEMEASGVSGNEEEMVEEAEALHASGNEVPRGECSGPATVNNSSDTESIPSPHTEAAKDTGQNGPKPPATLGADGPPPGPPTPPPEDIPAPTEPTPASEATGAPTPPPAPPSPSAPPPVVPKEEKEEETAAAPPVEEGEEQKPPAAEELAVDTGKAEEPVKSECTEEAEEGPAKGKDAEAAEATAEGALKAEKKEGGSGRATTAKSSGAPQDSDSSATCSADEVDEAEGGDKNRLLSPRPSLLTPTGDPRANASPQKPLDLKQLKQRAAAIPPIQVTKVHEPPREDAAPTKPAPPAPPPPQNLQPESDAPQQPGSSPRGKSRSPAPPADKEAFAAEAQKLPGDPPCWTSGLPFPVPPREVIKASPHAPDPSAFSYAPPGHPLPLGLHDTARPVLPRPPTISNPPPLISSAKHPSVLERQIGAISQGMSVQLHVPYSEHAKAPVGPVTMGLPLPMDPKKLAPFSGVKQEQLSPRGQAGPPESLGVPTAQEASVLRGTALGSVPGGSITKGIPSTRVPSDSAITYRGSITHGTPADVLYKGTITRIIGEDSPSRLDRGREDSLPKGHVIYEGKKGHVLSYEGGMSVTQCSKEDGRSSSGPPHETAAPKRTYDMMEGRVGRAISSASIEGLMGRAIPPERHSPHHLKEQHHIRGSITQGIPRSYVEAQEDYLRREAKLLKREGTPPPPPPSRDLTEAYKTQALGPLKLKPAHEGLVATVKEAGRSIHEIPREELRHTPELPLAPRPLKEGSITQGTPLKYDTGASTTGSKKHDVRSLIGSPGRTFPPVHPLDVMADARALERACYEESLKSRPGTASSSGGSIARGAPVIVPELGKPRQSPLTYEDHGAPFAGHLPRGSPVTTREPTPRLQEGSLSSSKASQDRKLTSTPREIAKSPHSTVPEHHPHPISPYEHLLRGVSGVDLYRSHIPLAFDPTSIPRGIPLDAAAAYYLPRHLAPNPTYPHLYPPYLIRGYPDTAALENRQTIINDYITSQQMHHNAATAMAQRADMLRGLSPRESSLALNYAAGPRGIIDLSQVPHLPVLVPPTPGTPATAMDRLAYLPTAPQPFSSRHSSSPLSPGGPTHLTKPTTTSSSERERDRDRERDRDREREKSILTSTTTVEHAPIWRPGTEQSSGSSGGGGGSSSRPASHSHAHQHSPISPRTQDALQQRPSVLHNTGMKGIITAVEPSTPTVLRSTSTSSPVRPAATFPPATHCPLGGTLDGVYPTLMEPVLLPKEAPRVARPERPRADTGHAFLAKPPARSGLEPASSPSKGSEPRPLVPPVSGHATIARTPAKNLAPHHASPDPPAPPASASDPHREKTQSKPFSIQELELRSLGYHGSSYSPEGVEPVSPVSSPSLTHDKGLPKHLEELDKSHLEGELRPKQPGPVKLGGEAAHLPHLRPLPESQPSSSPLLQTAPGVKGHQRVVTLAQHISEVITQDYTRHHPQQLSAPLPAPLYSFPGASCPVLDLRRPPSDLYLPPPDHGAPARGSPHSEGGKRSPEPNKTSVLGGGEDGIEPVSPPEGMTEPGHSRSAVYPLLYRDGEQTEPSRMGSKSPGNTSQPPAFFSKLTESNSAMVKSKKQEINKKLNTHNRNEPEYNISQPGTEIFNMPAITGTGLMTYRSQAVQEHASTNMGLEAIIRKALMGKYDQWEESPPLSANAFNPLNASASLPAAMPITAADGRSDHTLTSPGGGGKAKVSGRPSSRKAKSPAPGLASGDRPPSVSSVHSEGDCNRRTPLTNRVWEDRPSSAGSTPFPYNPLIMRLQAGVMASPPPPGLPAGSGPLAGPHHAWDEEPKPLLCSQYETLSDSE
Sequence of Histone deacetylase 2 (Q92769 whole entry): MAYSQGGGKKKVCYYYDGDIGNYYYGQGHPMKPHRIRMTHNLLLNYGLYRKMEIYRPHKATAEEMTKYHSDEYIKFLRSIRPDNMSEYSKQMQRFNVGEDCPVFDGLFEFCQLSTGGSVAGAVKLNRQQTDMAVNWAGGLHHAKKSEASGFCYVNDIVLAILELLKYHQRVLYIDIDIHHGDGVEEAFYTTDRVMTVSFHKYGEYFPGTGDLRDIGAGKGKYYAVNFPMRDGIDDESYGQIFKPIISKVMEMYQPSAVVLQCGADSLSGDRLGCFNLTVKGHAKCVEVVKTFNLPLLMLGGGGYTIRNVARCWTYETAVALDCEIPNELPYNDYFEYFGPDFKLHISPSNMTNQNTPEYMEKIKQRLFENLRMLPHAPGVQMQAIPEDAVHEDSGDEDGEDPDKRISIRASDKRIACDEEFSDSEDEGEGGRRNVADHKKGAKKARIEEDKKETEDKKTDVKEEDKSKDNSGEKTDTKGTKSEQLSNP
T1 sequence (Q13547 whole entry): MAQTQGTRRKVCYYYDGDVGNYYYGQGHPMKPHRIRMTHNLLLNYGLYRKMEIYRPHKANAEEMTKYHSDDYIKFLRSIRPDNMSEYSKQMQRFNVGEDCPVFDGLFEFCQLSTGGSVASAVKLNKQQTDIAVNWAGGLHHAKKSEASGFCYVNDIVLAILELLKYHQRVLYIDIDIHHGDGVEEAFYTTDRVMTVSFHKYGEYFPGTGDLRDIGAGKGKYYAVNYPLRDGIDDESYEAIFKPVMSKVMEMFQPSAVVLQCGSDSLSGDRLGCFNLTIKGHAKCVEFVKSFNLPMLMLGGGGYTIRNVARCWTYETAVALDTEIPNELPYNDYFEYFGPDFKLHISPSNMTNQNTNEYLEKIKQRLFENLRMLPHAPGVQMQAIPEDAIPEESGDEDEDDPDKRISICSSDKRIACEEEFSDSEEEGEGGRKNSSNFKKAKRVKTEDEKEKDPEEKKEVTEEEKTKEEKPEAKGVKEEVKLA

Usually IC50 stands for the concentration that inhibits the measured activity by half. As usually defined, the GI50 is the concentration giving 50% growth inhibition. `O=C(NCCS)/C(Cc1ccc(O)c(Br)c1)=N/O`: the Activity in series [1] turned out to be 0.48 g; in series [3], 18.5 g; in [4], 55.99%; in [8], 1.6%; in series [16], 18.3 g. Moreover, the IC50 in series [2] amounted to 120 nM; in [5] it was 210 nM; in series [6], 52 nM; in series [17], 960 nM. In addition, the IG50 in [7] stood at 5.9 µM; in series [9] it was 10.7 µM; in [10] it was 3.9 µM; in series [11], 17 µM. For the same compound, the result in series [12], in series [15] and in series [18] was Active. It took 680 nM to inhibit growth in series [13] by half (GI50). For the same compound, in series [14], the inhibition entry is “Active”.

As to `O=C(CCNC(=O)/C(Cc1ccc(O)c(Br)c1)=N/O)NO`, the Activity in [1] was found to be 0.45 g; in [3], 18.9 g; in series [4], 54.68%; in [16] it was 18.4 g. Moreover, the concentration for half-maximal inhibition (IC50) in [2] worked out at 20 nM; in [5], 33 nM; in series [6], 18 nM; in series [17], 96 nM. The IG50 in series [7] turned out to be 0.9 µM; in [9] it was 1.1 µM; in series [10], 5 µM; in [11], 1.09 µM; in series [13] it was 0.57 µM.

Take `O=C(NCCSSCCNC(=O)/C(Cc1ccc(O)c(Br)c1)=N/O)/C(Cc1ccc(O)c(Br)c1)=N/O` [PSAMMAPLIN A]: the Activity turned out to be 0.34 g in series [1]; 18.2 g in series [3]; 66.04% in series [4]; 3.4% in series [8]; 18.4 g in series [16]. For the same compound, the IC50 amounted to 12.4 nM in series [2], 33 nM in series [5], 8 nM in series [6] and 311 nM in series [17]. Also, the IG50 in series [7] was determined as 2.3 µM; in series [9], 2.9 µM; in [10], 2.64 µM; in series [11] it was 4.14 µM. The result in series [12], in series [15] and in [18] was Active. Besides, in [13], growth was halved (GI50) at 370 nM. Moreover, in series [14], the inhibition entry is “Active”.
